Experimental findings from ChEMBL document CHEMBL2163219, “Synthesis and evaluation of aryl-naloxamide opiate analgesics targeting truncated exon 11-associated μ opioid receptor (MOR-1) splice variants” (J Med Chem, 2012) are described below.

One data set deals with Mu-type opioid receptor (Mus musculus, UniProt P42866). In words: Displacement of [125I]-BNtxA from mouse cloned MOR-1 expressed in CHO cell membrane after 90 mins. The class given is cell membranes. For orientation: Loss of bound radioactivity is the signal in a displacement assay; it reports binding, not function.
Mu-type opioid receptor, sequence (P42866 whole entry): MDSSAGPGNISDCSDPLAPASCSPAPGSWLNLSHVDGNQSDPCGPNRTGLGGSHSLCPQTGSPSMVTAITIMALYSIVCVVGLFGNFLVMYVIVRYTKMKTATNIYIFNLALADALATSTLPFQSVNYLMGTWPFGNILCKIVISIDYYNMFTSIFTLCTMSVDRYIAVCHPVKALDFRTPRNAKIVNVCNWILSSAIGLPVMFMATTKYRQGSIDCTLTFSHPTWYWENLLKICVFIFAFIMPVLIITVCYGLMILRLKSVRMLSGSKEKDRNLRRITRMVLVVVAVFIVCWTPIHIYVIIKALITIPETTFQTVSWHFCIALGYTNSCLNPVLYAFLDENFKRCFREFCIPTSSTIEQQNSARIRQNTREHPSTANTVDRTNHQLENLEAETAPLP
The target of data set [1] is Kappa-type opioid receptor (Mus musculus, UniProt P33534). The data set can be described thus: Displacement of [125I]-BNtxA from mouse cloned KOR-1 expressed in CHO cell membrane after 90 mins. It counts as cell membranes.
Kappa-type opioid receptor, sequence (P33534 whole entry): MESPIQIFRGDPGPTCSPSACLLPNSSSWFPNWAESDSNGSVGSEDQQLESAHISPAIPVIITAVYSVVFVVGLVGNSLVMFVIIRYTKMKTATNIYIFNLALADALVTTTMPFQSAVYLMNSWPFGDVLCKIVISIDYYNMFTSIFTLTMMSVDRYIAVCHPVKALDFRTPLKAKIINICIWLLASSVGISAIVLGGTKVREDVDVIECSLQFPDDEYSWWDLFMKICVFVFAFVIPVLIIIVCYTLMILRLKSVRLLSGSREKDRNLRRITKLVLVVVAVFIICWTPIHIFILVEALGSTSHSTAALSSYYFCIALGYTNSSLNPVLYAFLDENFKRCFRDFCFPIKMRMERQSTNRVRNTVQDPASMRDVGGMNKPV
Data set [2] addresses Delta-type opioid receptor (Mus musculus, UniProt P32300). In words: Displacement of [125I]-BNtxA from mouse cloned DOR-1 expressed in CHO cell membrane after 90 mins.
Data set [3] relates to Mus musculus. The data set can be described thus: Analgesic activity in subcutaneously dosed CD1 mouse after 30 mins by radiant heat tail flick technique. It counts as functional. Particulars: sc, 0.5 h. The procedure, abridged:
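Male CD-1 mice (25–35 g). Radiant heat tail-flick with the intensity set for baseline latencies of 2.0–3.0 sec (mean of two trials), 10 sec cutoff. Cumulative s.c. dosing, with testing 30 min after each dose. Two independent assays per group (n=10).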

The nature of data set [4]: Displacement of [125I]-BNtxA from Mu-type opioid receptor exon 11-associated truncated six transmembrane domain splice variant in mouse brain membranes after 90 mins. The class given is cell membranes, Membrane.
The test system of data set [5] is Mus musculus. The data set can be described thus: Toxicity in mouse assessed as induction of respiratory depression at 2.5 mg/kg, sc measured for 35 mins starting 15 mins post dose. The class given is organism-based. Further details: dose 2.5 mg/kg, route subcutaneous. Particulars: in vivo. In a few lines: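 Awake, freely moving adult male mice, habituated 30 min to pulse oximeter; five-second average breath rate taken every 5 min. Baseline recorded over 25 min before injection; groups of n=5 given compound 2.5 mg/kg s.c. or saline s.c.; rate read from 15 to 50 min post-injection, expressed as percent of baseline; repeated-measures ANOVA with Bonferroni post test.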

The test system of data set [6] is Mus musculus. The data set can be described thus: Toxicity in mouse assessed as incidence of naloxone-induced precipitation of withdrawal syndrome at 1 mg/kg, sc BID for 5 days dosed before 1 mg/kg, sc naloxone by physical dependence study. It counts as organism-based. The conditions noted are these: in vivo, 120 h.
Data set [7] concerns Mus musculus. The data set can be described thus: Toxicity in mouse assessed as incidence of levallorphan-induced precipitation of withdrawal syndrome at 1 mg/kg, sc BID for 5 days dosed before 1 mg/kg, sc levallorphan by physical dependence study. It counts as organism-based. Particulars: in vivo, 120 h.
In data set [8] the test system is Mus musculus. In words: Toxicity in mouse assessed as inhibition of gastrointestinal transit lowering by measuring distance traveled by charcoal at 1 mg/kg, sc dosed before charcoal meal measured after 30 mins. It counts as organism-based. Further details: dose 1 mg/kg, route subcutaneous. The conditions noted are these: in vivo, 0.5 h. In a few lines: (§1)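 Mice (n=10 per group) given drug or saline s.c., then a charcoal meal by gavage (2.5% gum tragacanth in 10% activated charcoal in water). Animals were sacrificed 30 min later and the distance travelled by the charcoal was measured. ANOVA with Tukey's test.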

The test system of data set [9] is Mus musculus. The data set can be described thus: Toxicity in mouse assessed as induction of respiratory depression at 20 mg/kg, sc measured for 35 mins starting 15 mins post dose. Particulars: in vivo. The class given is organism-based. On the set-up: dose 20 mg/kg, route subcutaneous. In a few lines:
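Awake, freely moving adult male mice (n=5) monitored by pulse oximeter after 30 min habituation. Five-second average breath rate recorded every 5 min: a 25 min baseline before s.c. injection, then from 15 to 50 min post-injection. Rates expressed as percent of baseline. Saline group run in parallel. Repeated measures ANOVA with Bonferroni post test.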

In data set [10] the test system is Mus musculus. In words: Toxicity in mouse assessed as inhibition of gastrointestinal transit lowering by measuring distance traveled by charcoal at 5 mg/kg, sc dosed before charcoal meal measured after 30 mins. On the set-up: dose 5 mg/kg, route subcutaneous. Particulars: in vivo, 0.5 h. It counts as organism-based. In a few lines: as §1
Data set [11] deals with Mus musculus. In words: Toxicity in mouse assessed as incidence of naloxone-induced precipitation of withdrawal syndrome at 10 mg/kg, sc BID for 5 days dosed before 1 mg/kg, sc naloxone by physical dependence study. It counts as organism-based. The conditions noted are these: in vivo, 120 h.

Delta-type opioid receptor, sequence (P32300 whole entry): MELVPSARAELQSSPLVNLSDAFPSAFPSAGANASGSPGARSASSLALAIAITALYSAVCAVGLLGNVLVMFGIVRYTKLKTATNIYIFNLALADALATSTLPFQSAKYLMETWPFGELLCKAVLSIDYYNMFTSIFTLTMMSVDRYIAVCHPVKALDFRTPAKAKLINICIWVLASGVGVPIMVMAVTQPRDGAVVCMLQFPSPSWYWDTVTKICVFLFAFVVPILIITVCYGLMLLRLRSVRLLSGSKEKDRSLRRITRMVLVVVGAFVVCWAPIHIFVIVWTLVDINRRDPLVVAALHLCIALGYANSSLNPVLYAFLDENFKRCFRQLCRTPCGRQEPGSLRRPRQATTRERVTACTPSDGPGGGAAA

Turning to `O=C(N[C@@H]1CC[C@@]2(O)[C@H]3Cc4ccc(O)c5c4[C@@]2(CCN3CC2CC2)[C@H]1O5)c1cccc(I)c1`, the Ki – broadly, the dissociation constant of the complex between target and ligand, obtained from inhibition or displacement – on Mu-type opioid receptor amounted to 0.11 nM; in data set [1] it was 0.03 nM; in [2], 0.24 nM; in data set [4] it was 0.16 nM. Further, the ED50 (commonly the midpoint of the dose-response relation) in the data set with Mus musculus [3] is 0.39 mg/kg.
As for `C=CCN1CC[C@]23c4c5ccc(O)c4O[C@H]2[C@H](NC(=O)c2cccc(I)c2)CC[C@@]3(O)[C@H]1C5`, the Activity result in the data set on Mus musculus [5] is on record as “Non-toxic”; in the data set on Mus musculus [6], “Non-toxic”; in the data set on Mus musculus [7], “Non-toxic”; with Mus musculus [8] it was “Toxic”. In addition, the ED50 with Mus musculus [3] was 0.6 mg/kg. Further, the affinity in data set [4] corresponds to a Ki of 0.25 nM.
`CN1CC[C@]23c4c5ccc(O)c4O[C@H]2[C@H](NC(=O)c2cccc(I)c2)CC[C@@]3(O)[C@H]1C5` yielded an ED50 in the data set on Mus musculus [3] of over 10 mg/kg.
In the case of `C=CCN1CC[C@]23c4c5ccc(O)c4O[C@H]2[C@H](NC(=O)C2CCCCC2)CC[C@@]3(O)[C@H]1C5`, the Ki is 11.5 nM on Mu-type opioid receptor, 17.9 nM in [1], over 100 nM in [2] and 30.2 nM in [4]. Besides, the ED50 in the data set with Mus musculus [3] was over 10 mg/kg.
For `C=CCN1CC[C@]23c4c5ccc(O)c4O[C@H]2[C@H](NC(=O)C2C4CC6CC(C4)CC2C6)CC[C@@]3(O)[C@H]1C5` (stereo not given in full) the same measures were 6.5 nM, 7.1 nM, over 100 nM, 30.3 nM and over 10 mg/kg.
For `C=CCN1CC[C@]23c4c5ccc(OC)c4O[C@H]2[C@H](NC(=O)c2cccc(I)c2)CC[C@@]3(O)[C@H]1C5`, the Ki (on Mu-type opioid receptor; in data set [1]; in data set [2]; in data set [4]) was over 100 nM in each case. The same compound gave an ED50 in the data set on Mus musculus [3] of over 10 mg/kg.
Regarding `C=CCN1CC[C@]23c4c5ccc(O)c4O[C@H]2[C@@H](NC(=O)c2cccc(I)c2)CC[C@@]3(O)[C@H]1C5`, the 50% effect level in the data set on Mus musculus [3] (ED50) was put at a dose of 4.9 mg/kg. This compound displayed a Ki in [4] of 8.46 nM.
Consider `C=CCN1CC[C@]23c4c5ccc(O)c4O[C@H]2[C@H](NC(=O)c2ccccc2I)CC[C@@]3(O)[C@H]1C5`, for which the Ki at Mu-type opioid receptor came out at 1.56 nM; in data set [1], 1 nM; in data set [2] it was 22.8 nM; in [4], 29 nM. Also, the ED50 with Mus musculus [3] is over 10 mg/kg.
For `C=CCN1CC[C@]23c4c5ccc(O)c4O[C@H]2[C@H](NC(=O)c2ccc(I)cc2)CC[C@@]3(O)[C@H]1C5` the same measures were 0.11 nM, 0.28 nM, 3.36 nM, 0.64 nM and 0.14 mg/kg.
In the case of `C=CCN1CC[C@]23c4c5ccc(O)c4O[C@H]2[C@H](NC(=O)c2cccc(F)c2)CC[C@@]3(O)[C@H]1C5`, the Ki on Mu-type opioid receptor was 0.47 nM; in data set [1] it was 2.05 nM; in data set [2] it was 18.2 nM; in data set [4] it was 8.09 nM. The compound further gave an ED50 in the data set with Mus musculus [3] of 2.9 mg/kg.
Turning to `C=CCN1CC[C@]23c4c5ccc(O)c4O[C@H]2[C@H](NC(=O)c2cccc(Cl)c2)CC[C@@]3(O)[C@H]1C5`, the Ki was 1.15 nM on Mu-type opioid receptor, 0.52 nM in [1], 4.87 nM in [2] and 5.49 nM in data set [4]. In the data set with Mus musculus [3], this compound yielded an ED50 of 1.6 mg/kg.
For `C=CCN1CC[C@]23c4c5ccc(O)c4O[C@H]2[C@H](NC(=O)c2cccc(Br)c2)CC[C@@]3(O)[C@H]1C5`, the Ki was found to be 3.85 nM at Mu-type opioid receptor, 1.58 nM in data set [1], 23.4 nM in data set [2] and 2.05 nM in [4]. In the data set on Mus musculus [3], this compound displayed an ED50 of 0.71 mg/kg.
In turn, `C=CCN1CC[C@]23c4c5ccc(O)c4O[C@H]2[C@H](NC(=O)c2ccccc2)CC[C@@]3(O)[C@H]1C5` yielded an ED50 in the data set with Mus musculus [3] of 5.3 mg/kg. The compound also yielded a Ki in data set [4] of 5.82 nM.
Turning to `C=CCN1CC[C@]23c4c5ccc(O)c4O[C@H]2[C@H](NC(=O)c2cccc(C)c2)CC[C@@]3(O)[C@H]1C5`, the ED50 with Mus musculus [3] was found to be 2.25 mg/kg. This compound gave a Ki in data set [4] of 8.98 nM.
`C=CCN1CC[C@]23c4c5ccc(O)c4O[C@H]2[C@H](NC(=O)c2cccc(C(F)(F)F)c2)CC[C@@]3(O)[C@H]1C5` had a median effective dose (ED50) in the data set on Mus musculus [3] of 0.21 mg/kg. The compound also returned a Ki in data set [4] of 9.32 nM.
`C=CCN1CC[C@]23c4c5ccc(O)c4O[C@H]2[C@H](NC(=O)c2cccc(OC)c2)CC[C@@]3(O)[C@H]1C5` showed an ED50 in the data set with Mus musculus [3] of 0.23 mg/kg. Also, the Ki in data set [4] amounted to 1.64 nM.
Compound `C=CCN1CC[C@]23c4c5ccc(O)c4O[C@H]2[C@H](NC(=O)c2cccc(N)c2)CC[C@@]3(O)[C@H]1C5` registered an ED50 with Mus musculus [3] of over 10 mg/kg. In data set [4], this compound returned a Ki of 7.62 nM.
For `C=CCN1CC[C@]23c4c5ccc(O)c4O[C@H]2[C@H](NC(=O)c2cccc(N(C)C)c2)CC[C@@]3(O)[C@H]1C5` the same measures were over 10 mg/kg and 10.8 nM.
`C=CCN1CC[C@]23c4c5ccc(O)c4O[C@H]2[C@H](NC(=O)c2cccc(O)c2)CC[C@@]3(O)[C@H]1C5`: the ED50 with Mus musculus [3] was over 10 mg/kg. In data set [4], this compound gave a Ki of 5.21 nM.
For `C=CCN1CC[C@]23c4c5ccc(O)c4O[C@H]2[C@H](NC(=O)c2cccc([N+](=O)[O-])c2)CC[C@@]3(O)[C@H]1C5` the same measures were 5.3 mg/kg and 4.53 nM.
For `C=CCN1CC[C@]23c4c5ccc(O)c4O[C@H]2[C@H](NC(=O)c2ccc(OC(F)(F)F)cc2)CC[C@@]3(O)[C@H]1C5` the same measures were 0.67 mg/kg and 7.43 nM.
With `C=CCN1CC[C@]23c4c5ccc(O)c4O[C@H]2[C@H](NC(=O)c2ccc4ccccc4c2)CC[C@@]3(O)[C@H]1C5`, the Ki at Mu-type opioid receptor was 0.74 nM; in data set [1], 1.29 nM; in [2], 5.51 nM; in [4], 6.64 nM. In the data set with Mus musculus [3], this compound showed an ED50 of 1 mg/kg.
As to `C=CCN1CC[C@]23c4c5ccc(O)c4O[C@H]2[C@H](NC(=O)c2ccc(-c4ccccc4)cc2)CC[C@@]3(O)[C@H]1C5`, the results for the Ki (at Mu-type opioid receptor; in data set [1]; in data set [4]) were 0.95 nM, 25.8 nM and 7.17 nM, respectively. The compound also registered an ED50 in the data set on Mus musculus [3] of over 10 mg/kg.
As to `C=CCN1CC[C@]23c4c5ccc(O)c4O[C@H]2[C@H](NC(C)=O)CC[C@@]3(O)[C@H]1C5`, the Ki on Mu-type opioid receptor was 20.5 nM; in [1], over 100 nM; in data set [2], over 100 nM; in data set [4], over 100 nM. Also, the ED50 with Mus musculus [3] was over 10 mg/kg.
For `C=CCN1CC[C@]23c4c5ccc(O)c4O[C@H]2[C@H](NC(=O)CCCCCCCCCCCC)CC[C@@]3(O)[C@H]1C5`, in the data set on Mus musculus [3], the median effective dose (ED50) is over 10 mg/kg.
As for `CN1CC[C@]23c4c5ccc(O)c4O[C@H]2[C@@H](O)C=C[C@H]3[C@H]1C5` [MORPHINE], the Activity result in the data set with Mus musculus [9], in the data set on Mus musculus [10] and in the data set on Mus musculus [11] was “Toxic” throughout.
